Results on three molecules are retold here after ChEMBL document CHEMBL4715684, “Computer-aided discovery of phenylpyrazole based amides as potent S6K1 inhibitors” (RSC Med Chem, 2020).

One may read the IC50 as the concentration needed to halve the response being measured. A low value points to greater potency. The inhibition is the share of the control response that was lost under treatment. Higher therefore signals a strong effect. As a reminder, the half-life is the time needed for the level to fall by half in the phase considered. The term Cmax denotes the highest concentration seen after dosing. In general, Vd refers to the apparent volume that relates the amount in the body to the concentration in plasma or blood. As a reminder, the clearance is the rate of elimination divided by the concentration. Higher therefore signals a high capacity for elimination. Usually bioavailability stands for dose-corrected exposure relative to a reference, in per cent. Read a low bioavailability as little systemic uptake. As usually defined, the AUC is the area under the concentration-time curve, a measure of exposure.

Data set [1] has as its target Ribosomal protein S6 kinase beta-1 (Homo sapiens, UniProt P23443). The experiment in a line: Inhibition of human S6K1 using KKRNRTLTK peptide substrate by radiometric assay.
Data set [2] concerns the target CYP2C9 (Homo sapiens, UniProt P11712). The data set can be described thus: Inhibition of human CYP2C9 using tolubutamide as substrate at 10 uM by cocktail inhibition assay. The data set is classed as ADME. The note with it: probe tolubutamide. In outline:
(§1)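 Cocktail P450 assay measuring marker metabolism with and without 10 µM test compound: CYP1A2 phenacetin […] to acetaminophen, CYP2C9 tolbutamide to hydroxytolbutamide, CYP2D6 bufuralol to […], CYP3A4 midazolam to 1'-hydroxymidazolam. Each substrate was at about its Km. Isoform-specific inhibitors were run as system controls. Values are means of three experiments, with errors within 30% of the mean.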

The target of data set [3] is CYP3A4 (Homo sapiens, UniProt P08684). The data set can be described thus: Inhibition of human CYP3A4 using midazolam as substrate at 10 uM by cocktail inhibition assay. The class given is ADME. The note with it: probe midazolam. In outline:
as §1

Data set [4] can be described thus: Metabolic stability in human liver microsomes assessed as half life. The data set is classed as ADME, Microsome. An outline of the steps:
(§2)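 Half-life in human or rat liver microsomes, reported as the mean of three experiments with errors within 30% of the mean.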
In general terms: Liver microsomes are vesicles of endoplasmic reticulum, rich in cytochrome P450 enzymes.

Data set [5] in a line: Cmax in Sprague-Dawley rat at 2 mg/kg, po measured upto 8 hrs by LC/MS/MS analysis. The class given is ADME, organism-based. More on the design: route oral, dose 2 mg/kg, time <=8. The note with it: in vivo. An outline of the steps:
(§3)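 Sprague Dawley rats were dosed with compound in a generic formulation at 1 mg mL-1, either 1 mg kg-1 iv into the femoral vein or 2 mg kg-1 by oral gavage. Blood was drawn at 5, 15, 30 min and 1, 2, 4, 6, 8 h into EDTA, and plasma was obtained by centrifugation. Plasma was precipitated with acetonitrile containing internal standard, then analysed by C18 LC-MS/MS (positive MRM) against internal-standard peak areas. Data were fitted with an IV bolus model.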

The target in data set [6] is CYP2D6 (Homo sapiens, UniProt P10635). The data set can be described thus: Inhibition of human CYP2D6 using bufuralol as substrate at 10 uM by cocktail inhibition assay. The note with it: probe bufuralol. The class given is ADME. An outline of the steps: as §1
Sequence of CYP2D6 (P10635 whole entry): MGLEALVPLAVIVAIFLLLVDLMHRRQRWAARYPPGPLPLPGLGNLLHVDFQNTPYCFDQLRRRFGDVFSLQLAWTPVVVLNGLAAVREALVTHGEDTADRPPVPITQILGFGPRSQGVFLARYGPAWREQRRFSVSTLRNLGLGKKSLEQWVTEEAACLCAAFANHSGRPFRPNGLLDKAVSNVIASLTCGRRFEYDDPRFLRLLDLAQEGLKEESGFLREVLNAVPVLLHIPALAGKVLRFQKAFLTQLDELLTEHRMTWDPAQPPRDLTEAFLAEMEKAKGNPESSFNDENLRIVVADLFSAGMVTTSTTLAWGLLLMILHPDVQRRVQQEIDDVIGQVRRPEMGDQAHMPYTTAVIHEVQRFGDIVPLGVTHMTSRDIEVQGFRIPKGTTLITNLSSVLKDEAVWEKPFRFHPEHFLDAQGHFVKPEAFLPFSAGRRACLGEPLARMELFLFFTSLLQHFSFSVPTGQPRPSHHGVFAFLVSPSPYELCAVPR
Data set [7] can be described thus: Volume of distribution in Sprague-Dawley rat at 1 mg/kg, iv measured upto 8 hrs by LC/MS/MS analysis. The data set is classed as ADME, organism-based. The note with it: in vivo. In outline: as §3
Data set [8] can be described thus: Metabolic stability in rat liver microsomes assessed as half life. The data set is classed as ADME, Microsome. An outline of the steps:
as §2

Data set [9] has as its target T1, CYP1A2 (Homo sapiens, UniProt P05177).
T1 sequence (P05177 whole entry): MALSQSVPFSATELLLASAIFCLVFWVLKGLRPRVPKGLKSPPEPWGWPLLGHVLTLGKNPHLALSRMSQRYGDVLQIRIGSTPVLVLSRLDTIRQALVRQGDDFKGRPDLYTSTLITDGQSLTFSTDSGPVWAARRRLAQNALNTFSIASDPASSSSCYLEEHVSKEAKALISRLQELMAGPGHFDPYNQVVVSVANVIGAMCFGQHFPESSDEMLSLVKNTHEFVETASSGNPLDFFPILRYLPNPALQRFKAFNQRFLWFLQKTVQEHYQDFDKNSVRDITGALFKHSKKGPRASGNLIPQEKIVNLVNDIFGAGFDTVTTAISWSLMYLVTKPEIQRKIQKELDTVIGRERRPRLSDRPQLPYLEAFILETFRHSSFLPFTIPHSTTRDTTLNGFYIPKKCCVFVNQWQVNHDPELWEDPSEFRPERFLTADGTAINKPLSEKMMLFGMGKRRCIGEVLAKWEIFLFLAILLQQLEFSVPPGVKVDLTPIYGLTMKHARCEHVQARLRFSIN
The data set can be described thus: Inhibition of human CYP1A2 using phenacetin as substrate at 10 uM by cocktail inhibition assay. The data set is classed as ADME. The note with it: probe phenacetin. An outline of the steps:
as §1

Data set [10] in a line: Clearance in Sprague-Dawley rat at 1 mg/kg, iv measured upto 8 hrs by LC/MS/MS analysis. The class given is ADME, organism-based. The note with it: in vivo. In outline: as §3
Data set [11] in a line: Half life in Sprague-Dawley rat at 1 mg/kg, iv measured upto 8 hrs by LC/MS/MS analysis. The class given is ADME, organism-based. Conditions: in vivo. In outline:
as §3

The nature of data set [12]: Oral bioavailability in Sprague-Dawley rat at 2 mg/kg measured upto 8 hrs by LC/MS/MS analysis. The data set is classed as ADME, organism-based. The note with it: in vivo. An outline of the steps: as §3
Data set [13] in a line: AUC in Sprague-Dawley rat at 1 mg/kg, iv measured upto 8 hrs by LC/MS/MS analysis. The data set is classed as ADME, organism-based. Further details: route intravenous, dose 1 mg/kg, time <=8. The note with it: in vivo. An outline of the steps: as §3

Sequence of Ribosomal protein S6 kinase beta-1 (P23443 whole entry): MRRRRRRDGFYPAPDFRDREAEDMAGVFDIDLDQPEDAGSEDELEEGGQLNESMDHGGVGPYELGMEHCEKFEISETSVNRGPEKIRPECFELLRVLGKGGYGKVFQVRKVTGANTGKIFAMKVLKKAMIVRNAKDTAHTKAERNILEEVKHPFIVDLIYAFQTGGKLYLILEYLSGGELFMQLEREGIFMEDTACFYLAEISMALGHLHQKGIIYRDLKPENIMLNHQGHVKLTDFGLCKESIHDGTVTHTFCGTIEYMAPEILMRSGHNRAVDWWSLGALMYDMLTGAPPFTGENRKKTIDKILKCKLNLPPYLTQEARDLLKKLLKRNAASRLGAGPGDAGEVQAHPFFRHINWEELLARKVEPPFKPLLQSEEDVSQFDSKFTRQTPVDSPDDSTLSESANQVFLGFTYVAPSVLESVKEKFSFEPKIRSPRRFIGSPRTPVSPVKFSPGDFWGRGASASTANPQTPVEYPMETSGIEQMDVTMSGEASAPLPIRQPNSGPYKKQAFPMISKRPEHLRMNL
Sequence of CYP2C9 (P11712 whole entry, canonical isoform): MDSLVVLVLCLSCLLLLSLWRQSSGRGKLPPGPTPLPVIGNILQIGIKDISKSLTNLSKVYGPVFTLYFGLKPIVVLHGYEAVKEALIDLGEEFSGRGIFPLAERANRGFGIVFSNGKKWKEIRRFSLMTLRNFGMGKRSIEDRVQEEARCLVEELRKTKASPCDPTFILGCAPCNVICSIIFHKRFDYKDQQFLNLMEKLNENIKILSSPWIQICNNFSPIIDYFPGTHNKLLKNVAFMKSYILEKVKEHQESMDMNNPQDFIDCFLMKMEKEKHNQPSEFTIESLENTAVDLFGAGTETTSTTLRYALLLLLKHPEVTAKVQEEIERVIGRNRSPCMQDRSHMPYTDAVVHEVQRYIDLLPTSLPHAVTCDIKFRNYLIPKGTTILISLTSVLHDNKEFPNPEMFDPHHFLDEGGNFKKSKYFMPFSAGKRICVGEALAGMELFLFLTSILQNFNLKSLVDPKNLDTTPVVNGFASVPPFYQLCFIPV
Sequence of CYP3A4 (P08684 whole entry): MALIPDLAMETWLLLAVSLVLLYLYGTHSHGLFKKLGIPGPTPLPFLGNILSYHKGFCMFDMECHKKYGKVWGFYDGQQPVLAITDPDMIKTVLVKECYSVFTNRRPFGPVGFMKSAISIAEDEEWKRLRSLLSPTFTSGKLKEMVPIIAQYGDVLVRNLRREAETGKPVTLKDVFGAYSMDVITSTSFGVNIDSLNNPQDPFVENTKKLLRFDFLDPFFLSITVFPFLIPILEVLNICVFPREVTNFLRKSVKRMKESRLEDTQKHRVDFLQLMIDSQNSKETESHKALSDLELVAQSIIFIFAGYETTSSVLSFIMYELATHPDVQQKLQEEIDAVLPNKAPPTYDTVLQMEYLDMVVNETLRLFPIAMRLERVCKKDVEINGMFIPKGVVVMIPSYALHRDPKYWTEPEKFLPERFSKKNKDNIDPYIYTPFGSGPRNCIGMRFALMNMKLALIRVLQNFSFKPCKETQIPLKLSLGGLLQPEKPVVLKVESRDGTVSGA

In data set [1], `O=C(Nc1ccc(-c2cn[nH]c2)cc1F)C1COc2ccccc2O1` (stereo not drawn) showed an IC50 of 179 nM.

With `COc1ccc2c(c1)CC(C(=O)Nc1cc(F)c(-c3cn[nH]c3)c(F)c1)CO2` (stereo not drawn), the inhibition at 10 µM in data set [2] turned out to be 63%; in data set [3] it was 38%; in data set [6], 40%; in data set [9], 42%. Moreover, the half-life in data set [4] is 23 min; in data set [8], 17 min; in data set [11], 28.2 min. Also, the Cmax in data set [5] is 670 nM. For the same molecule, in data set [7], the volume of distribution (Vd) was 0.7 L/kg. Also, in data set [1], the IC50 is 56.7 nM. This molecule also had a clearance in [10] of 28 mL/min/kg. In addition, the bioavailability in [12] is 25%. The AUC at 8 h in data set [13] came to 1.6 µM·h.

Regarding `O=C(Nc1cc(F)c(-c2cn[nH]c2)c(F)c1)C1COc2ccccc2C1` (stereo not drawn), in data set [5], the peak concentration (Cmax) came to 600 nM. This molecule also came in with a Vd in data set [7] of 0.8 L/kg. The bioavailability in [12] was determined as 23%. This molecule also had an exposure (AUC) at 8 h in [13] of 1.5 µM·h.
